The source made the active and inactive calls.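 How the source made its calls, unless noted: active means visual image review flags a hit and inhibition of aggregation exceeds 20%; inconclusive means visual hit but inhibition at or below 20%; inactive means no hit on visual image review.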
Legend:
[1] = inhibitors of TNFa-induced NFkB p65 translocation, primary screen, imaging, HUVEC, MLSMR starter and 10KST1 sets (AID 438;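 active means inhibition above 20% together with a positive visual image hit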;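 further: compound added about 3h40 before a 20 min TNFalpha stimulation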;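 on inhibition: signal is the nuclear over cytoplasmic p65 intensity ratio per well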); conditions: HUVEC TNFa-induced p65 nuclear translocation; cell count: measured here: nuclei count (cytotoxicity indicator), at 2.08 µM; inhibition: at 2 µM, stronger effect = higher value, 0% TNFa-plus-vehicle, 100% no-TNFa wells
[2] = inhibitors of mutant huntingtin aggregation, primary screen, imaging, exon1htt(103Q)mCFP cells, high-content imaging (AID 483); conditions: exon1htt(103Q)mCFP cell line, aggregate imaging, at 2 µM; inhibition of aggregation: stronger effect = higher value; nuclei count: measured here: cell count, toxicity;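 further: compound exposure lasted 3 days before fixation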;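 on nuclei count: percent of the per-plate median nuclei count of sample wells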
[3] = inhibitors of E-selectin induction by TNFa, primary screen, imaging, HUVEC, immunofluorescence, MLSMR starter and 10KST1 sets (AID 487;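 active means visually confirmed hit in the image check and inhibition above 20%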;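 on inhibition: signal is fraction of cell area covered by stained E-selectin grains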;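 on nuclei count: 100% = median nuclei count of all wells on the same plate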); conditions: HUVEC TNFalpha-induced E-selectin immunofluorescence imaging, at 2 µM; inhibition: stronger effect = higher value; nuclei count: measured here: cell number, toxicity
[4] = biological target: Voltage-gated potassium channel subunit beta-2 (Rattus norvegicus) (UniProt P62483); test: KvBeta enzyme negative modulators, primary screen, biochemical, NADPH fluorescence (AID 622;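 active means fluorescence slope higher than the sample average by over 3 SD, cut at about -0.22 in these data, passing the limit was not always enough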;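 further: slope of raw intensity against log time taken from 70 to 1610 s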); conditions: recombinant KvBeta, 4-cyanobenzaldehyde reduction, at 10 µM, stronger effect = higher value
[5] = biological target: Voltage-gated potassium channel subunit beta-2 (Rattus norvegicus) (UniProt P62483); test: KvBeta positive modulators, primary screen, biochemical, NADPH fluorescence (AID 623;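 active means NADPH fluorescence slope more negative than the mean of all samples by about 3 SD, 99.7% confidence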;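 further: fluorescence intensity change per second fitted from 20 to 320 s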); conditions: Recombinant KvBeta, NADPH fluorescence decrease slope, 10 min; at 10 µM; stronger effect = lower value
[6] = biological target: Muscarinic acetylcholine receptor M4 (Homo sapiens) (UniProt P08173); test: compounds altering M4/GIRK thallium flux, either direction, primary screen, M4 allosteric agonist project, cell-based, HEK293 M4/GIRK, BTC-AM (AID 625;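 active means fluorescence slope after compound addition differing from the mean of all tested samples at 99.7% confidence, mostly higher but some lower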;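 further: thallium influx through GIRK channels coupled to M4 in HEK293 cells with BTC-AM dye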); conditions: at 10 µM, actives lie on both sides
Procedure, shortened: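 Assay system: HEK293 cells with M4 receptor and GIRK channels / Controls: carbachol and DMSO controls / Schedule: 1 h dye loading, 2 min kinetic read / Technique: kinetic fluorescence with BTC-AM dye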

[7] = inhibitors of Sendai virus-induced IRF3 signaling, primary screen, TLR/RLR signaling modifier project, cell-based, Sendai virus stimulus, luciferase, 10K MLSCN set (AID 602276;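 active means inhibition at or above 50% at 10 µM; inactive means inhibition below 50%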;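 further: firefly luciferase from ISG56 promoter only with Renilla not read in this screen; 0% = Sendai virus plus DMSO and 100% = medium plus DMSO without virus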); conditions: HEK293 RL24 IRF3 luciferase reporter, at 10 µM, stronger effect = higher value
[8] = inhibitors of poly I:C-induced TLR3 signaling, primary screen, cell-based, poly I:C stimulus, luciferase, 10K MLSCN set (AID 602277;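 active means inhibition of the reporter signal at or above 50%; inactive means inhibition below 50%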); conditions: HEK293-TLR3 RL24 IRF3 luciferase reporter, at 10 µM, stronger effect = higher value
[9] = biological target: Alpha-2C adrenergic receptor (Homo sapiens) (UniProt P18825); test: modulators of alpha2C/GIRK thallium flux, primary screen, cell-based, HEK293 alpha2C/GIRK1/2 (AID 624;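 active means fluorescence slope after compound addition differing from the mean of all screened samples at 99.7% confidence, in either direction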;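 further: slope of fluorescence ratio to pre-addition baseline per second over 15 to 24 s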); conditions: thallium flux BTC fluorescence, at 10 µM, actives lie on both sides
[10] = inhibitors of larval lipid processing in zebrafish, primary screen, whole organism, PED6 fluorescence, gall bladder and intestine (AID 686;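 active means a full or partial loss of lipid-probe fluorescence in the fish gall bladder, intestine or both, judged by eye; inactive means no fluorescence loss, or compound toxic to the fish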;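 further: larvae 5 to 7 days old with five fish per well; signal comes from phospholipase A2 cleavage of quenched PED6 carried via bile; overnight exposure to compound and PED6 before scoring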); conditions: Zebrafish larvae PED6 lipid processing, fluorescence scoring; screened at 20 µM (by protocol)
Procedure, shortened: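 Doses: 20 µM single dose. Test system: live zebrafish larvae aged 5-7 days, whole organism. Quantity: five larvae per well. Measured by: By-eye fluorescence microscopy. Reagent: ingested quenched lipid PED6 at 100 nM. Read-out: visual per-well fluorescence inhibition score. Times: overnight exposure of larvae to compound plus PED6.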

Sequence of Voltage-gated potassium channel subunit beta-2 (Rattus norvegicus) (P62483 whole entry, looked up): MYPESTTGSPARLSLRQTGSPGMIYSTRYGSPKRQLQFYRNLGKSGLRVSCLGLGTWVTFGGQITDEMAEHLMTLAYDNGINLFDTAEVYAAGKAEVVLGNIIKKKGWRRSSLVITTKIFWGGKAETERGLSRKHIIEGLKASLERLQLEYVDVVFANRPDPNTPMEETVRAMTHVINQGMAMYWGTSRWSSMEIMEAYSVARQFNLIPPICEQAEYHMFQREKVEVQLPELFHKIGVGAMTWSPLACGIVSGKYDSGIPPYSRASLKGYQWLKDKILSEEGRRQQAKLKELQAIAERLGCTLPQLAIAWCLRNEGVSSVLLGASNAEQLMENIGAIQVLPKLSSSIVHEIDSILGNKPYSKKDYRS
Sequence of Muscarinic acetylcholine receptor M4 (Homo sapiens) (P08173 whole entry, looked up): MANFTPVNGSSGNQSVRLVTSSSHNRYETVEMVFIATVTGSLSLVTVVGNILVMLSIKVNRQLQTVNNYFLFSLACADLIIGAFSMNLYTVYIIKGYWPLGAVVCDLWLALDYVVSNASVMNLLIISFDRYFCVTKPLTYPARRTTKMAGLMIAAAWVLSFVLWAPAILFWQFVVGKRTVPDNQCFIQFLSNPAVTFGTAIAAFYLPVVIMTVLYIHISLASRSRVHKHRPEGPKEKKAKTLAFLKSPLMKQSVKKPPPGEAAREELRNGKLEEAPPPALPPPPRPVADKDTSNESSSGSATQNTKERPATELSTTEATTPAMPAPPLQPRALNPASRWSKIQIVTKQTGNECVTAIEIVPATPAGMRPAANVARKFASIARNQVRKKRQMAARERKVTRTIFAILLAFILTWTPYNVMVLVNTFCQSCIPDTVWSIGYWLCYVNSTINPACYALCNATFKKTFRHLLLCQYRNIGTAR
Sequence of Alpha-2C adrenergic receptor (Homo sapiens) (P18825 whole entry, looked up): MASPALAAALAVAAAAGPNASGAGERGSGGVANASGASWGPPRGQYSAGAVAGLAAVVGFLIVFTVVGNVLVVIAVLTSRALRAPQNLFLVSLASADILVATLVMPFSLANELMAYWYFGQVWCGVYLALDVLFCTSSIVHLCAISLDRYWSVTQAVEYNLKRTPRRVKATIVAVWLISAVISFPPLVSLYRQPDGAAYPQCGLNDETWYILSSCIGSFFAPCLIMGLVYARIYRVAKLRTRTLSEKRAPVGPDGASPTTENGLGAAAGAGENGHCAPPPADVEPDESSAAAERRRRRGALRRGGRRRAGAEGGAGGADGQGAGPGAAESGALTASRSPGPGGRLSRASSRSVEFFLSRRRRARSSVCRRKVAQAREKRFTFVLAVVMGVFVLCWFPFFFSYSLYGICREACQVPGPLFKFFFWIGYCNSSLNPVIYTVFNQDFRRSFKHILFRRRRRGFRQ

SMILES | cell count [1] | inhibition [1] | inhibition of aggregation [2] | nuclei count [2] [%] | inhibition [3] | nuclei count [3] [%] | fluorescence slope [4] | NADPH fluorescence slope [5] | fluorescence slope [6] | inhibition [7] | inhibition [8] | slope [9] | outcome [10]
CN1CC=C2C(C#N)=C(N)C(C#N)(C#N)C(c3cccc(Cl)c3Cl)C2C1 (centres undefined) | 566 | -8.5% (inactive) | -7.2% (inactive) | 110 | -13.9% (inactive) | 99.2 | -0.399 (inactive) | -0.000109 (inactive) | 0.00362 (inactive) | 8.89% (inactive) | 9.8% (inactive) |  | 
CCn1c(SCC(=O)Nc2ccc(C(C)=O)cc2)nc2ccccc21 | 227 | 14.4% (inactive) | -7.2% (inactive) | 101 | -2.2% (inactive) | 98.3 | -0.453 (inactive) | -0.000344 (inactive) | 0.00502 (inactive) | -13% (inactive) | -19.9% (inactive) |  | 
NC1=NC(c2ccc(Br)cc2)n2c(nc3ccccc32)N1 (centres undefined) | 779 | 4.8% (inactive) | -6.6% (inactive) | 105 | -44.9% (inactive) | 106 | -0.556 (inactive) | -1.5e-06 (inactive) | 0.00498 (inactive) | 17.6% (inactive) | 25% (inactive) |  | 
COc1cc2[nH]c(=O)n(CCC(=O)N3CCc4ccccc4C3)c(=O)c2cc1OC | 452 | -20.3% (inactive) | 6.9% (inactive) | 94.4 | -83.3% (inactive) | 108 | -0.15 (inactive) | -9.5e-06 (inactive) | 0.00747 (inactive) | 14.4% (inactive) | -15.8% (inactive) |  | 
O=C(Nc1cc(C(F)(F)F)ccc1Cl)c1cc(C2CC2)on1 | 404 | -3.9% (inactive) | -8.1% (inactive) | 102 | -25.8% (inactive) | 61.5 | -0.45 (inactive) | -5.4e-05 (inactive) | 0.00518 (inactive) | 21.5% (inactive) | 27.4% (inactive) |  | 
COc1cccc(OCC(O)CN2CCN(CCO)CC2)c1 (centres undefined) | 383 | -1% (inactive) | -24.6% (inactive) | 105 | -46.4% (inactive) | 102 | -0.475 (inactive) | -0.000292 (inactive) | 0.00352 (inactive) | 8.25% (inactive) | 13.5% (inactive) |  | 
COc1ccc(-c2noc(C3CCCN(C(=O)CCc4ccccc4)C3)n2)cc1 (centres undefined) | 383 | -3.5% (inactive) | 18.4% (inactive) | 101 | -83.2% (inactive) | 57.8 | -0.454 (inactive) | -5e-06 (inactive) | 0.00551 (inactive) | 12.3% (inactive) | 1.57% (inactive) |  | 
CCN(CCO)C1CC(=O)N(c2ccccc2C)C1=O (centres undefined) | 486 | 7.7% (inactive) | 12.4% (inactive) | 104 | -126% (inactive) | 145 | -0.321 (inactive) | -3.6e-05 (inactive) | 0.00663 (inactive) | 4.48% (inactive) | 13% (inactive) |  | 
CCSc1nc(O)c(CC)c(=O)n1C(C)CC (centres undefined) | 304 | 2.1% (inactive) | -3.7% (inactive) | 112 | -56.3% (inactive) | 111 | -0.556 (inactive) | -3.6e-05 (inactive) | 0.00478 (inactive) | -0.896% (inactive) | 4.86% (inactive) |  | 
O=C(COC(=O)C1=COCCO1)Nc1ccccc1Oc1ccccc1 | 672 | 9.6% (inactive) | 31% (inactive) | 90.2 | -33.5% (inactive) | 103 | -0.541 (inactive) | -2.5e-05 (inactive) | 0.00561 (inactive) | 1.11% (inactive) | 8.4% (inactive) |  | 
CCOc1ccccc1C(=O)NCCCn1ccnc1 | 469 | 5.5% (inactive) | 6.9% (inactive) | 96.2 | -89.5% (inactive) | 121 | -0.576 (inactive) | -6.1e-05 (inactive) | 0.00757 (inactive) | 11.4% (inactive) | 8.04% (inactive) |  | 
CCCn1c(SCC(=O)NCCc2ccccc2)nnc1-c1ccccn1 | 501 | -7.9% (inactive) | 12.6% (inactive) | 103 | -28.9% (inactive) | 104 | -0.543 (inactive) | -4.4e-05 (inactive) | 0.00518 (inactive) | 3.67% (inactive) | 12.4% (inactive) |  | 
Cc1ccc(-c2cc(C(=O)NCc3ccc4c(c3)OCO4)no2)cc1 | 382 | 0.3% (inactive) | 8.6% (inactive) | 92.9 | 17% (inactive) | 101 | -0.315 (inactive) | -6.4e-05 (inactive) | 0.00532 (inactive) | -10.4% (inactive) | -26.2% (inactive) |  | 
CC(C)(C)n1ncc2c(=O)n(CC(=O)c3ccccc3)cnc21 | 473 | -1% (inactive) | -4.1% (inactive) | 126 | 22.9% (inactive) | 105 | -0.534 (inactive) | -2.2e-05 (inactive) | 0.00534 (inactive) | -21.3% (inactive) | -59.6% (inactive) |  | 
COc1ccc(NS(=O)(=O)c2c(C)[nH]c(=O)[nH]c2=O)c(OC)c1 | 409 | 3.8% (inactive) | 7.4% (inactive) | 103 | -40.5% (inactive) | 113 | -0.565 (inactive) | -2.6e-05 (inactive) | 0.00529 (inactive) | 7.23% (inactive) | 13.8% (inactive) |  | 
O=C(Cn1c(=O)[nH]c2ccsc2c1=O)N1CCN(c2ccc(F)cc2)CC1 | 654 | -29.9% (inactive) | -0.5% (inactive) | 106 | -34.1% (inactive) | 121 | -0.451 (inactive) | -3e-05 (inactive) | 0.00533 (inactive) | 15.1% (inactive) | 21.3% (inactive) |  | 
COc1ccc(CN2C(=O)c3ccccc3C2C(=O)NC2CCCC2)c(OC)c1 (centres undefined) | 671 | -4.8% (inactive) | 8.3% (inactive) | 87.1 | -53.3% (inactive) | 112 | -0.443 (inactive) | -4.9e-05 (inactive) | 0.00535 (inactive) | 14.9% (inactive) | 9.49% (inactive) |  | 
CCOC(=O)C(C)Sc1nc2c(cnn2-c2ccc(C)cc2)c(=O)[nH]1 (centres undefined) | 239 | -1.3% (inactive) | 6.8% (inactive) | 102 | 11.9% (inactive) | 110 | -0.503 (inactive) | 8.8e-05 (inactive) | 0.00678 (inactive) | 6.58% (inactive) | 8.01% (inactive) |  | 
CCc1cc2ccc(C)cc2nc1SCC(=O)N1CCN(C(=O)c2ccco2)CC1 | 431 | 4.8% (inactive) | 15.4% (inactive) | 106 | -49.1% (inactive) | 119 | -0.504 (inactive) | -0.000145 (inactive) | 0.00487 (inactive) | 11.9% (inactive) | 5.95% (inactive) |  | 
CC(C)CN(CC(C)C)c1nc(N)c(C#N)c(CC#N)c1C#N | 326 | -7% (inactive) | 9% (inactive) | 102 | -60.7% (inactive) | 120 | -0.318 (inactive) | -5e-05 (inactive) |  |  | 62.5% (active) | 0.00502 (inactive) | inactive
COc1ccc(CC(=O)Nc2c3c(nn2-c2cccc(Cl)c2)CS(=O)(=O)C3)cc1 | 785 | -11.6% (inactive) | -2.4% (inactive) | 98.5 | -28.2% (inactive) | 107 | -0.529 (inactive) | 1.2e-05 (inactive) | 0.00322 (inactive) | 19.7% (inactive) | 20.9% (inactive) |  | 
Cc1cc(Nc2ccccc2)n(CCC#N)n1 | 350 | 1.6% (inactive) | -7.9% (inactive) | 96.4 | -89.1% (inactive) | 129 | -0.415 (inactive) | -8.1e-05 (inactive) | 0.00613 (inactive) | 15.7% (inactive) | 14.3% (inactive) |  | 
O=C(Nc1ccccc1)N(Cc1cccnc1)Cc1ccco1 | 335 | -0.7% (inactive) | 5.9% (inactive) | 97.2 | -36.9% (inactive) | 103 | -0.463 (inactive) | -3.6e-05 (inactive) | 0.00427 (inactive) | 18.2% (inactive) | 14.3% (inactive) |  | 
COCCCNCC(=O)Nc1ccc(OC(F)(F)F)cc1 | 363 | 14.4% (inactive) | -4.3% (inactive) | 89.5 |  | 119 | -0.403 (inactive) | -4.5e-05 (inactive) |  | -4.19% (inactive) | -0.468% (inactive) | 0.00627 (inactive) | inactive
Cc1[nH]nc2c1C1(CCN(C(=O)c3ccccc3)CC1)C(C#N)=C(N)O2 | 316 | -17% (inactive) | 22.6% (inactive) | 74.8 | 23.5% (inactive) | 114 | -0.598 (inactive) | -2.2e-06 (inactive) | 0.00593 (inactive) | 26.8% (inactive) | 32.8% (inactive) |  | 
Cc1ccc(N2CC(C(=O)Nc3nnc(C)s3)CC2=O)cc1 (centres undefined) | 622 | 0% (inactive) | -10.8% (inactive) | 95.6 | 21.8% (inactive) | 103 | -0.542 (inactive) | -3e-05 (inactive) | 0.00498 (inactive) | 18.6% (inactive) | 14.5% (inactive) |  | 
CN(C)CCCNC(=O)CCC1CCCCC1 | 333 | -12.5% (inactive) | -4% (inactive) | 103 | -132% (inactive) | 110 | -0.277 (inactive) | -3.7e-05 (inactive) | 0.00526 (inactive) | 12% (inactive) | 21.1% (inactive) |  | 
CCN(CC)S(=O)(=O)c1ccc(N2CCCC2)c(C(=O)OCC(=O)/C(C#N)=C(\C)N)c1 | 560 | -16% (inactive) | 6.5% (inactive) | 98.3 | 8.4% (inactive) | 101 | -0.428 (inactive) | 6.6e-05 (inactive) | 0.00583 (inactive) | 15.9% (inactive) | 24.1% (inactive) |  | 
O=C(Cc1c[nH]c2ccccc12)N1CCc2ccccc21 | 236 | 2.1% (inactive) | 6.4% (inactive) | 90 | -28.8% (inactive) | 93.8 | -0.582 (inactive) | -1e-05 (inactive) | 0.00443 (inactive) | -4.15% (inactive) | -44.5% (inactive) |  | 

From PubChem BioAssay
